According to the RNAGym collection of RNA variant scans (doi:10.1126/science.aae0568):
Fewer inactive variants are shown than the library holds.

B1: tRNA (parent)
chain: GUUCCGUUGGCGUAAUGGUAACGCGUCUCCCUCCUAAGGAGAAGACUGCGGGUUCGAGUCCCGUACGGAACG

Variants of: B1
Assay: yeast fitness relative to wild type (ratio to wild type); higher = fitter; tRNA-Arg(CCU), competitive growth, 37 C, YPD
Procedure, shortened: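 Gene amplicons from the start population and from each of six end populations were read by 100-nucleotide paired-end sequencing. Those end populations came from pooled Saccharomyces cerevisiae strains carrying tRNA-Arg(CCU) gene variants at the native locus, competed in YPD at 37°C for 24 hours. Fitness relative to wild type was worked out from changes in genotype frequencies. Genotypes needed ≥ 100 starting reads, and estimates < 0.5 were set to 0.5.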

Variant	yeast fitness
C11U A37U	0.808
C11G G68A A69G	≤ 0.5
C11G G39C U47C	≤ 0.5
C11U A20C	0.777
C11U A20G	0.957
C11U A20U G39C U54G	≤ 0.5
C11U A20U G39A	≤ 0.5
C11G G17A C62G	≤ 0.5
C11G G12C U16G A21G C33G	≤ 0.5
C11G U16A G48C A57U	≤ 0.5
C11U A37G U54A U59G	≤ 0.5
C11U A21C A42C G44A U54A C62U	≤ 0.5
C11U A14U C34U A57G	≤ 0.5
C11U A14C U16G C29A G68C	0.585
C11U A15U U35G G44C A69G	0.774
C11G G23C A36G A37G A70G	0.55
C11U A21U C30G A42G	0.755
C11G G17C A40G G44C U59C A70G	0.603
C11U A15C A40U	0.543
C11G U16A C30A A69C	≤ 0.5
C11U A14G A20G C24G	≤ 0.5
C11G G12A C24A C30G C46U C66G	0.585
C11U A15G G58C	0.725
C11G G68A	0.64

Variant	yeast fitness
C11U A15C C27A G39C A65C	0.531
C11G G51C A65G	0.616
C11G U28A G39A G48A G58C	0.543
C11G U32C A40U	0.662
C11G U16A C22U G51C C60U G67A	≤ 0.5
C11U A36G U53C	0.538
C11U A40G A43C G56A	0.578
C11G U32G A57C C62U	0.643
C11G G38A C66U	≤ 0.5
C11U A14U A40G A42C A43G	≤ 0.5
C11G G38C G58C U64A	≤ 0.5
C11U A15U C60U G67C	≤ 0.5
C11U A20G U47G G58A	≤ 0.5
C11G U28C G67C	≤ 0.5
C11G U47C	0.687
C11G U47G	≤ 0.5
C11G U47A	0.686
C11G U16A C24U G50C C66U	≤ 0.5
C11U A21U C22U	0.673
C11G U16A G67A	0.536
C11G G12C A43U G44A	0.612
C11U A14G C49A	≤ 0.5
C11G G18A G44U A65C	≤ 0.5
C11U A14U C27U A36U A43G C46U	0.632

Variant	yeast fitness
C11U A37C U47C G68C	≤ 0.5
C11U A15G A45G	0.599
C11G U28A G39A G48A C61G C66G	0.561
C11G G44C A57C	≤ 0.5
C11U A15G C46A C62G G68A	≤ 0.5
C11U A20U C22A	≤ 0.5
C11U A15G U32A	≤ 0.5
C11G G17A C30G U59G	≤ 0.5
C11G G38A C61G	≤ 0.5
C11U A15G A65G	0.766
C11G G38A	0.63
C11U A15C C27A G68A	≤ 0.5
C11U A37G G52C A70U	≤ 0.5
C11U A20G C34G A40C G51C	≤ 0.5
C11G G12A C30G C31G U32A C66U	≤ 0.5
C11G U16A U47C	0.655
C11G G18C	0.611
C11G U19A C22G U59A	≤ 0.5
C11G U19A G25A C49U	≤ 0.5
C11U A21U G41A C61A	≤ 0.5
C11G U19C G58C	≤ 0.5
C11G G39C G56C C61U	≤ 0.5
C11U A37G C49U A69C	≤ 0.5
C11U A14U C24G C55U	≤ 0.5

Variant	yeast fitness
C11G U64A	0.623
C11G U64C	0.567
C11G G18C A20U C33G C34G G50C	0.632
C11U A37C A45C	0.576
C11G U16A C22U U28A C31A A42C A45U G51A U64A	≤ 0.5
C11U A15C C29U A37G G63A	≤ 0.5
C11G U32A A36G C46U	0.592
C11U A20U G39A A65C	0.533
C11U A21C C27G G39C C66U	≤ 0.5
C11U A20U C24U C29A A70G	≤ 0.5
C11U A15G G23A C60A C61U G63C C66U	≤ 0.5
C11U A21U C34G G56A	≤ 0.5
C11G G48A A65U	0.525
C11G U13G C55G C66U	≤ 0.5
C11G G12C C49U C60G	≤ 0.5
C11U A15U A65U	≤ 0.5
C11G G12C A20G A43G A45C G67A	≤ 0.5
C11U A37C U47C	0.706
C11G G17A C30G C61G	≤ 0.5
C11U A20G A37G U54A U59G	≤ 0.5
C11U A14G A37C C49U	≤ 0.5
C11G G41A G44C C66G	≤ 0.5
C11G U16A A21G C24U	≤ 0.5
C11G G12C A20C C24G A37G C60G C61U	≤ 0.5

Variant	yeast fitness
C11U A21C A42G A69C A70G	0.563
C11G G39C U47C G68C	≤ 0.5
C11G G52C G67C	≤ 0.5
C11G U26A C31A G44C C62A	≤ 0.5
C11U A36G A45C	0.807
C11U A14C C27G C46G A65G	0.52
C11G G18A A21C C49U	≤ 0.5
C11U A14C C27U C31U C33A G67C	≤ 0.5
C11G G25A C30U A37C C46U	0.568
C11U A15G U26G C33A C55G	≤ 0.5
C11G U47A C62G C66G	≤ 0.5
C11U A14U U16C G25C C27U C61G	≤ 0.5
C11G G12A A21G G58A C62G	0.532
C11U A14C G63C	≤ 0.5
C11G G23A C31U C33G C34U A36G	≤ 0.5
C11G U16A	0.666
C11G G17A C22U C27U A57C	≤ 0.5
C11U A15C G44C C46A	≤ 0.5
C11U A15U C27U C60G	0.563
C11G U28A A70U	≤ 0.5
C11G G48A G63A A65C	≤ 0.5
C11G G23A G38A G39C G50A G56C	0.613
C11U A15U G41A	≤ 0.5
C11G G23C U35G G39C G50C C66A	≤ 0.5

Variant	yeast fitness
C11U A36G	0.822
C11G U26A U35A	≤ 0.5
C11G G17C C34A A43C G56C C61A A65C	≤ 0.5
C11U A15G G48C	0.511
C11G G12C C33U C60U	≤ 0.5
C11U A36U G48C	0.632
C11G G56A C62U	≤ 0.5
C11G U26C C49G	≤ 0.5
C11U A21U U54A A70G	≤ 0.5
C11G U16A C29U C66A	≤ 0.5
C11G U13G A21G A65G	≤ 0.5
C11U A20U G39A G41C C46A G68A	≤ 0.5
C11G G18A C29U A40G C62U	≤ 0.5
C11G U16A U28C C29U G39A U59G U64A	≤ 0.5
C11G U47A G67A	0.548
C11G G17C C29U G51A C62U A69C	≤ 0.5
C11U A15G U26G U28C C33A C55G	≤ 0.5
C11G G44C A57C C60U	0.518
C11U A20U C24U G38A C49A A70U	≤ 0.5
C11G G25C G48C G51C C66A	≤ 0.5
C11U A21C C27G G39C	0.544
C11G U16A C30A	0.583
C11U A37U C49G	≤ 0.5
C11U A15G A69U	0.765

Variant	yeast fitness
C11U A20G C24G G63C	≤ 0.5
C11U A21G C29U C55G	≤ 0.5
C11U A21U A69G	0.712
C11G G12A A42U	≤ 0.5
C11G U16C C22U C55U G68U	≤ 0.5
C11G U16A A70U	0.553
C11G U16A A21U G23C	0.665
C11U A36C A65C C66U	0.558
C11U A14G G58A A69C	≤ 0.5
C11U A40G A65C	0.594
C11G G23A C46A G68U	0.566
C11U A15G C29G G48A C62U C66U	0.535
C11G G23C A36U G44C C62A	≤ 0.5
C11G U28C A36G A43C	≤ 0.5
C11U A20C C29G G56C G58A	0.693
C11G U28C C34U G44C G50C U53C	≤ 0.5
C11U A20U A65C	≤ 0.5
C11G G50A C61U	0.566
C11G U32G A45G C49U A70U	≤ 0.5
C11U A14G A21C C29U A37G C55U	≤ 0.5
C11G G18C A69U	≤ 0.5
C11U A15C A21G C29U A37G	≤ 0.5
C11U A21U C61A A70U	≤ 0.5
